The text below walks through data of ChEMBL document CHEMBL2062385, “Bone-targeting glycol and NSAIDS ester prodrugs of rhein: synthesis, hydroxyapatite affinity, stability, anti-inflammatory, ulcerogenicity index and pharmacokinetics studies” (Eur J Med Chem, 2012).

The source made the active and inactive calls. The calls are words filed in the database; no cut-off is given here.

Data set [1] has as its system Mus musculus. Description: Antiinflammatory activity in Kunming mouse assessed as inhibition of xylene-induced auricle tumefaction at 0.2 mmol/kg, po qd administered prior to challenge for 5 days measured 30 mins post challenge. Format: functional. The procedure, abridged: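 Male Kunming mice (18-22 g), ten per group, dosed once daily for 5 days at 0.2 mmol/kg; controls got 0.9% NaCl. A 7 mm filter soaked in xylene was held on the right ear for 30 s, 1 h after the last dose. Mice were killed 30 min later and 7 mm ear punches taken. Inhibition = (1 − a/b)×100%, from tumefaction degree of control and test groups.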

A short description of data set [2]: Prodrug conversion at pH 7.4 assessed as hydrolysis up to 24 hrs by HPLC analysis. The format is physicochemical. The settings on record: buffer, pH 7.4, 24 h. The procedure, abridged: (§1)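 Prodrugs held at 37 °C for up to 24 h in phosphate-buffered saline adjusted to pH 1.2 or pH 7.4. Samples taken at set intervals. Released parent drugs quantified by C18 HPLC with methanol/0.1% H3PO4 90:10 (pH 2.3), 25 °C, 1.0 mL/min, 254 nm. Run in triplicate.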

A short description of data set [3]: Prodrug conversion at pH 1.2 assessed as hydrolysis up to 24 hrs by HPLC analysis. Format: physicochemical. The settings on record: buffer, pH 1.2, 24 h. The method, boiled down:
as §1

The subject of the next data set is Hydroxyapatite. The data set can be described thus: Binding affinity to bone mineral hydroxyapatite after 30 mins by RP-HPLC analysis. The procedure, abridged: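 Each compound (10 mL, 0.1 mmol/L in water) stirred vigorously with 20, 40 or 80 mg hydroxyapatite for 30 min. Then analysed by HPLC on C18 with methanol/0.1% H3PO4 90:10 (pH 2.3), 25 °C, 1.0 mL/min, 254 nm detection. n = 3.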

For data set [4], the system named is Mus musculus. The data set can be described thus: Ulcerogenic activity in Kunming mouse assessed as ulcer index at 1 mmol/kg, po measured after 4 hrs. Format: toxicity, organism-based. The conditions noted are these: in vivo. The method, boiled down: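 Kunming mice of either sex (18-22 g), ten per group, fasted from food and water for 24 h. Then given 1.0 mmol/kg orally as a suspension in 1% methylcellulose. Killed at 4 h; stomachs fixed 30 min in 10% formaldehyde, opened along the greater curvature and ulcers measured under a magnifier. Ulcer index = summed lesion length (mm) per stomach averaged over 10 animals.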

Data set [5] is described as follows: Tmax in Sprague-Dawley rat at 10 mg/kg, po. The format is ADME, organism-based. On the set-up: dose 10 mg/kg, route oral. The settings on record: in vivo. The method, boiled down:
(§2)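 SD rats of either sex (200 ± 20 g), six per group, dosed by gastric intubation after recovery from anesthesia. Arterial blood (~0.5 mL) drawn predose and at 0.17, 0.33, 0.5, 0.75, 1, 1.5, 2, 2.5, 3, 4, 5, 7 and 9 h. Plasma separated at once by centrifugation. Rhein in plasma measured by HPLC with diode-array detection.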

The nature of data set [6]: Half life in Sprague-Dawley rat at 10 mg/kg, po. Format: ADME, organism-based. On the set-up: dose 10 mg/kg, route oral. The conditions noted are these: in vivo. The method, boiled down: as §2
Data set [7] in a line: MRT (0 to infinity) in Sprague-Dawley rat at 10 mg/kg, po. The format is ADME, organism-based. On the set-up: dose 10 mg/kg, route oral. The settings on record: in vivo. The method, boiled down: as §2
Data set [8] is described as follows: MRT (0 to 9 hrs) in Sprague-Dawley rat at 10 mg/kg, po. More on the design: dose 10 mg/kg, route oral. The format is ADME, organism-based. The conditions noted are these: in vivo. The method, boiled down: as §2
A short description of data set [9]: AUC (0 to infinity) in Sprague-Dawley rat at 10 mg/kg, po. On the set-up: time infinity, dose 10 mg/kg, route oral. The settings on record: plasma. The format is ADME, organism-based. The method, boiled down:
as §2

The nature of data set [10]: AUC (0 to 9 hrs) in Sprague-Dawley rat at 10 mg/kg, po. The format is ADME, organism-based. More on the design: time < 9 hr, dose 10 mg/kg, route oral. The settings on record: plasma. The method, boiled down:
as §2

Data set [11] is described as follows: Cmax in Sprague-Dawley rat at 10 mg/kg, po. Format: ADME, organism-based. More on the design: dose 10 mg/kg, route oral. The conditions noted are these: in vivo. The procedure, abridged:
as §2

In the case of `CC(=O)Oc1cccc2c1C(=O)c1c(OC(C)=O)cc(C(=O)OCCOC(=O)Cc3ccccc3Nc3c(Cl)cccc3Cl)cc1C2=O`, the inhibition in vivo at 200 µmol/kg in the data set with Mus musculus [1] was 44%. For the same compound, the Drug metabolism entry in [2] and in data set [3] was “Active” throughout. The outcome in the data set on Hydroxyapatite was Active.

Regarding `CC(=O)Oc1ccccc1C(=O)OCCOC(=O)c1cc(O)c2c(c1)C(=O)c1cccc(O)c1C2=O`, the inhibition in vivo at 200 µmol/kg in the data set with Mus musculus [1] stood at 19.6%. The Drug metabolism result in data set [2] and in data set [3] was “Active” in each case. Further, in the data set with Hydroxyapatite, the outcome was Active.

Take `CC(=O)Oc1ccccc1C(=O)OCCOC(=O)c1cc(OC(C)=O)c2c(c1)C(=O)c1cccc(OC(C)=O)c1C2=O`: in the data set with Mus musculus [1], the inhibition in vivo at 200 µmol/kg is 19.9%. The Drug metabolism entry in data set [2] and in data set [3] was “Active” each time. For the same compound, the outcome in the data set on Hydroxyapatite was Active.

With `CC(=O)Oc1cccc2c1C(=O)c1c(OC(C)=O)cc(C(=O)OCCO)cc1C2=O`, the inhibition in vivo at 200 µmol/kg in the data set with Mus musculus [1] stood at 16%. In addition, the Drug metabolism result in data set [2] and in [3] was “Active” each time. The outcome with Hydroxyapatite was Active.

As for `O=C(OCCO)c1cc(O)c2c(c1)C(=O)c1cccc(O)c1C2=O`, the inhibition in vivo at 200 µmol/kg with Mus musculus [1] worked out at 13.9%. Moreover, the Drug metabolism entry in [2] and in data set [3] was “Active” each time. Also, the result in the data set on Hydroxyapatite was Active.

As to `CC(=O)Oc1cccc2c1C(=O)c1c(OC(C)=O)cc(C(=O)OCCOCCOC(=O)C(C)c3ccc(CC(C)C)cc3)cc1C2=O` (configuration not stated), the inhibition in vivo at 200 µmol/kg with Mus musculus [1] stood at 33%. For the same compound, the Drug metabolism result in [2] and in [3] was “Active” throughout. The outcome in the data set with Hydroxyapatite was Active.

As for `CC(C)Cc1ccc(C(C)C(=O)OCCOCCOC(=O)c2cc(O)c3c(c2)C(=O)c2cccc(O)c2C3=O)cc1` (configuration not stated), the inhibition in vivo at 200 µmol/kg in the data set with Mus musculus [1] amounted to 32.7%. Also, in the data set on Mus musculus [4], the UI is listed as 5.8. The Drug metabolism entry in data set [2] and in [3] was “Active” each time. The result in the data set with Hydroxyapatite was Active.

As for `COc1ccc2c(c1)c(CC(=O)OCCOC(=O)c1cc(OC(C)=O)c3c(c1)C(=O)c1cccc(OC(C)=O)c1C3=O)c(C)n2C(=O)c1ccc(Cl)cc1`, the inhibition in vivo at 200 µmol/kg in the data set on Mus musculus [1] stood at 23.4%. The Drug metabolism result in data set [2] and in data set [3] was “Active” each time. Moreover, the outcome in the data set on Hydroxyapatite was Active.

Turning to `O=C(OCCOCCOCCO)c1cc(O)c2c(c1)C(=O)c1cccc(O)c1C2=O`, in the data set on Mus musculus [1], the inhibition in vivo at 200 µmol/kg turned out to be 17.4%. The Drug metabolism entry in [2] and in data set [3] was “Active” throughout. Moreover, the outcome with Hydroxyapatite was Active.

For the compound `O=C(OCCOCCO)c1cc(O)c2c(c1)C(=O)c1cccc(O)c1C2=O`, the inhibition in vivo at 200 µmol/kg in the data set on Mus musculus [1] amounted to 17.2%. In addition, the Drug metabolism entry in data set [2] and in data set [3] was “Active” throughout. Further, the result with Hydroxyapatite was Active.

Regarding `COc1ccc2cc(C(C)C(=O)OCCOC(=O)c3cc(OC(C)=O)c4c(c3)C(=O)c3cccc(OC(C)=O)c3C4=O)ccc2c1` (configuration not stated), the inhibition in vivo at 200 µmol/kg in the data set with Mus musculus [1] is 24.4%. In addition, the Drug metabolism entry in data set [2] and in [3] was “Active” in each case. Also, the result in the data set on Hydroxyapatite was Active.

In the case of `COc1ccc2cc(C(C)C(=O)OCCOC(=O)c3cc(O)c4c(c3)C(=O)c3cccc(O)c3C4=O)ccc2c1` (configuration not stated), the time of peak concentration (Tmax) in data set [5] worked out at 1.75 h. For the same compound, the half-life in data set [6] was 2.19 h. Also, in the data set on Mus musculus [1], the inhibition in vivo at 200 µmol/kg was determined as 23.9%. The UI with Mus musculus [4] turned out to be 5.8. The compound also registered an MRT inf in [7] of 4.23 h. In [8], the MRT last worked out at 3.46 h. Besides, the area under the curve AUC(0-inf) in data set [9] stood at 4860 ng·h/mL. The same compound returned an AUC(0-t) at 9 h in data set [10] of 4420 ng·h/mL. The concentration in data set [11] peaked (Cmax) at 1090 ng/mL. For the same compound, the Drug metabolism result in data set [2] and in data set [3] was “Active” in each case. The result in the data set on Hydroxyapatite was Active.
